Experiments:
[1] = system: T. brucei brucei (Lafia strain); test: In vivo anti-Trypanosoma evaluation in infected rats; set-up: species or system Trypanosoma brucei brucei in male Wistar rats; conditions: 3.5 mg/kg bw in corn oil, reference drug, data not shown
In short: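 Male Wistar rats (120–130 g, acclimated 14 days) each received 0.2 mL of infected rat blood diluted in 0.9% saline (1 x 102 trypanosomes). Dosing began after the 72-h lag, on the first parasite-positive day. It ran daily for 5 days: test compound at 40 mg/kg bw or diminazene aceturate at 3.5 mg/kg bw, in corn oil. Controls were vehicle-infected and uninfected. Tail-blood smears were counted at ×100, and survival was tracked. n=5, mean ± SEM, ANOVA with Dunnett.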

[2] = cited from earlier work
[3] = system: Trypanosoma congolense IL3000 bloodstream form; test: In vitro anti-Trypanosoma activity, luminescence-based parasite viability; assay type: cell-based; conditions: 72 h, 0 to 25 µg/mL
In short: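 T. congolense IL3000 bloodstream forms were kept in HMI-9-type medium (IMDM, 20% FBS, supplements) in air at 33°C. Parasites were seeded at 1 × 10^5 cells/mL with test compound at 0 to 25 µg/mL and incubated 72 h at 33°C. Viability was read by ATP luminescence. Pentamidine was the reference. The 50% value came from a non-linear regression dose-response fit. Triplicates, three independent runs.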

## CC(=O)NCC(=O)O.CC(=O)NCC(=O)O.N=C(N)c1ccc(N=NNc2ccc(C(=N)N)cc2)cc1 [diminazene aceturate]
[1]
  outcome of infected rats (survival): survived the infection
  systemic parasite burden of infected rats: systemic parasite burden cleared

## Nc1nc(N)nc(Nc2ccc([As]3SCC(CO)S3)cc2)n1 (centres unmarked) [melarsoprol]
[2]; patients treated for late-stage trypanosomiasis
  encephalopathy: more than 10 % of patients
[2]; share of the encephalopathy cases
  fatal outcomes among encephalopathy cases: 40%

## N=C(N)c1ccc(OCCCCCOc2ccc(C(=N)N)cc2)cc1 [pentamidine]
[3]
  effect on in vitro growth of T. congolense (in words): appreciably hindered the in vitro growth of T. congolense

Source: PMC8223535 (The Yale Journal of Biology and Medicine, 2021)
